Data published in the M2OR odorant receptor database.

The molecules below were run against T1, UniProt Q8VG22. Conditions: stereoisomer not certain.
T1 sequence (whole entry): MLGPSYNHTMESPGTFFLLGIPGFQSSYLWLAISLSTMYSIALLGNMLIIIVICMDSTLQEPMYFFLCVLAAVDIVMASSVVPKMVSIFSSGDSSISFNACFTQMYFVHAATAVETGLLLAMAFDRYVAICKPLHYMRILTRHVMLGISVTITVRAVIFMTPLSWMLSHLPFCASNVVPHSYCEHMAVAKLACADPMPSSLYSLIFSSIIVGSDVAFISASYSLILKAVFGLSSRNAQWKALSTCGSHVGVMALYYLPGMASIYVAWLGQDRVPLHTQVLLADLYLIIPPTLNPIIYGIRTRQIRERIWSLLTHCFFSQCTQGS
Summary of the method: (§1)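 Values were gathered from published papers (main text and supplementary material), with extra details requested from the original authors when needed, and checked for typos and inconsistencies. Each receptor–molecule pair is called responsive (active) if the original authors judged the measured signal statistically different from baseline, and non-responsive (inactive) otherwise. Assay methods varied by source, often transient mammalian cell-line luciferase assays. Recorded details include cell line, G-protein, co-transfected protein and tags.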

SMILES | odorant receptor agonist call
CCCCCO | active
CCC(C(=O)O)c1ccccc1 (configuration not stated) | inactive
O=c1ccc2ccccc2o1 | active
CCCC(C)=O | inactive
CCCCOC(=O)C(C)OC(=O)CCC (configuration not stated) | inactive
CCCCCCC(=O)[O-].[H+] | inactive
CCCCCCCC(=O)[O-].[H+] | inactive

Each molecule was assayed against UniProt Q8VG26. Conditions: stereoisomer not certain.
UniProt Q8VG26, sequence (Q8VG26 as listed by the source): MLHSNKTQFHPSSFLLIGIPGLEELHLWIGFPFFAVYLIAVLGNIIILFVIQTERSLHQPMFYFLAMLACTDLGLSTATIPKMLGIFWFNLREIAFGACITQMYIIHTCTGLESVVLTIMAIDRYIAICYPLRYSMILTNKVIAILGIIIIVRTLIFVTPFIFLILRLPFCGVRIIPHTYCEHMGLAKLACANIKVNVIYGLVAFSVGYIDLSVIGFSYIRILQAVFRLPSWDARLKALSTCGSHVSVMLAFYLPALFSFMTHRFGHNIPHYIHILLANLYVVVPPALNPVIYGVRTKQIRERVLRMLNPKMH
Summary of the method: as §1

SMILES | odorant receptor agonist call
CCCC(C)=O | inactive
CCCCOC(=O)CCC | inactive
CCCCCCC(=O)[O-].[H+] | inactive
CCCCCCCC(=O)[O-].[H+] | inactive

These molecules were tested against T2, UniProt Q8VG27. Conditions: stereoisomer not certain.
T2 sequence (whole entry): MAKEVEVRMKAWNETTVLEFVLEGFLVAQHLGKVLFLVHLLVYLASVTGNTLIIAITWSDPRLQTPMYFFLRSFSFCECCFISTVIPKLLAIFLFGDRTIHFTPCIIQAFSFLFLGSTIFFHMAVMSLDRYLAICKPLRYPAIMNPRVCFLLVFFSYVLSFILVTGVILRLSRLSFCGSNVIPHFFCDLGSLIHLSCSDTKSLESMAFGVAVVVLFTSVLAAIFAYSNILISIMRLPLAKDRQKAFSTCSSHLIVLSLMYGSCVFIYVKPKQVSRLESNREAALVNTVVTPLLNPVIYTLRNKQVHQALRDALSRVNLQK
Summary of the method: as §1

SMILES | odorant receptor agonist call
CSSSC | inactive
CC1CCC(C(C)C)C(=O)C1 (configuration not stated) | inactive
CCCC=O | inactive
CCCCCCC(C)O (configuration not stated) | inactive
CNc1ccccc1C(=O)OC | inactive
CC(C)=C1CCC(C)CC1=O (configuration not stated) | inactive
CCOC(=O)C(C)CC (configuration not stated) | inactive
CCOC(=O)CC(C)C | inactive
CCCCCOC(=O)CC | inactive
CC(C)=CCCC(C)=CCOC(=O)C(C)C | inactive
COc1ccccc1 | inactive
CCCO | inactive
Cc1c(C)c(C)c(C=O)c(C)c1C | inactive
CCCCCC(C=O)=Cc1ccccc1 | inactive
CC(=O)OCc1ccc2c(c1)OCO2 | inactive
CCC=CCCC=CC=O | inactive
CCCCCC(=Cc1ccccc1)C(OC)OC | inactive
CC=Cc1ccc(OC)cc1 | inactive
C1CCOCC1 | inactive
CCCCCCC(C=O)=Cc1ccccc1 | inactive
CC(=O)C=CC1=C(C)CCCC1(C)C | inactive
